Data reported in ChEMBL document CHEMBL4334471, “Discovery of 1,8-disubstituted-[1,2,3]triazolo[4,5-c]quinoline derivatives as a new class of Hippo signaling pathway inhibitors” (Bioorg Med Chem Lett, 2019).
The source made the active and inactive calls. The rule behind the calls is not given here.

Legend:
A549 [1] = test: Inhibition of hippo signalling protein in human A549 cells cotransfected with CTGF promoter-driven firefly luciferase and CMV promoter-driven renilla luciferase gene assessed as increase in CTGF expression at 10 uM incubated for 24 hrs by dual-luciferase gene assay relative to control
A549 [2] = test: Inhibition of hippo signalling protein in human A549 cells cotransfected with CTGF promoter-driven firefly luciferase and CMV promoter-driven renilla luciferase gene incubated for 24 hrs by dual-luciferase gene assay; format: cell-based
How it was run: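 Dual-luciferase reporter read-out in A549-CTGF cells after 24 h culture with compound. Firefly luciferase is expressed relative to DMSO-treated cells, set as 1. Screening used 10 µM. Values are mean ± SEM of three independent experiments.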

A549 [3] = test: Inhibition of hippo signalling protein in human A549 cells assessed as increase in CTGF mRNA expression level at 10 uM incubated for 24 hrs by qRT-PCR analysis; format: cell-based
How it was run: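 A549-CTGF cells were exposed to compound or 0.1% DMSO for 24 h before total RNA extraction. Endogenous CTGF mRNA was quantified by real-time PCR. Data were mean ± SEM (n=4) and compared by Student's t-test.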

[4] = target: Transcriptional coactivator YAP1 (Homo sapiens) (UniProt P46937); test: Induction of YAP nuclear translocation in human A549 cells at 10 uM incubated for 8 hrs by immunofluorescence based confocal microscopy; format: cell-based
Sequence of Transcriptional coactivator YAP1 (Homo sapiens) (P46937 whole entry): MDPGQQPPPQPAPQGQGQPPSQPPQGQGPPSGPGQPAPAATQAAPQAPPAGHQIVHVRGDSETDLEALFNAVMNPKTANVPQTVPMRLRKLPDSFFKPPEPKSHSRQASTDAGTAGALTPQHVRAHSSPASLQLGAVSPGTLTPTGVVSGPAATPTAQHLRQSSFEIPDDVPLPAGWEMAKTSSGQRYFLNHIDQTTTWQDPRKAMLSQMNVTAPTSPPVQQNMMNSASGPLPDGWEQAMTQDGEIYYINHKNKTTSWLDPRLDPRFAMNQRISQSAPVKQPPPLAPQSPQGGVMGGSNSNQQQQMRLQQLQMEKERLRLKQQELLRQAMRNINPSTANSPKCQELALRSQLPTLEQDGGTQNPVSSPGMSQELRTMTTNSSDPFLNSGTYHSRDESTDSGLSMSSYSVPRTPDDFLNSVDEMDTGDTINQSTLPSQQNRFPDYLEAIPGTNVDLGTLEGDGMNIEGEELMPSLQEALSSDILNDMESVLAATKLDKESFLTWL
How it was run: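 A549-CTGF reporter cells were treated for 8 h at 10 µM, with 0.1% DMSO as vehicle control. Cells were then fixed, permeabilized and probed with anti-YAP antibody. DAPI stained the nuclei, and YAP localization was imaged by immunofluorescence.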

| SMILES | fold change (FC) (A549 [1]) | also measured |
| --- | --- | --- |
| C[C@@H](c1ccccc1)n1nnc2cnc3ccc(-c4ccc(N)c(Cl)c4)cc3c21 | 1.73 |  |
| C[C@@H](c1ccccc1)n1nnc2cnc3ccc(-c4ccc(Cl)nc4)cc3c21 | 1.24 |  |
| Cn1nnc2cnc3ccc(-c4cnc5[nH]ccc5c4)cc3c21 | 0.55 |  |
| C[C@@H](c1ccccc1)n1nnc2cnc3ccc(-c4ccc(C#N)nc4)cc3c21 | 1.94 |  |
| COc1cccc([C@@H](C)n2nnc3cnc4ccc(-c5cnc6[nH]ccc6c5)cc4c32)c1 | 2.22 |  |
| C[C@@H](c1cccc(F)c1)n1nnc2cnc3ccc(-c4cnc5[nH]ccc5c4)cc3c21 | 4.91 |  |
| C[C@@H](c1ccccc1)n1nnc2cnc3ccc(-c4ccc(N(C)C)nc4)cc3c21 | 1.19 |  |
| C[C@@H](c1ccccc1)n1nnc2cnc3ccc(-c4cnc(N)nc4)cc3c21 | 3.49 |  |
| C[C@H](c1ccc(F)cc1)n1nnc2cnc3ccc(-c4cnc5[nH]ccc5c4)cc3c21 | 4.92 |  |
| COc1cccc([C@H](C)n2nnc3cnc4ccc(-c5cnc6[nH]ccc6c5)cc4c32)c1 | 3.13 |  |
| Fc1ccc(Cn2nnc3cnc4ccc(-c5cnc6[nH]ccc6c5)cc4c32)cc1 | 3.87 |  |
| C[C@@H](c1ccccc1)n1nnc2cnc3ccc(-c4ccc5[nH]ccc5c4)cc3c21 | 4.6 |  |
| CN1C(=O)c2sccc2N(C)c2nc(Nc3ccc(S(N)(=O)=O)cc3)ncc21 | 4.92 | inhibition (A549 [2]): Dose-dependent effect; inhibition (A549 [3]): Active; Activity [4]: Active |
| C[C@@H](c1ccccc1)n1nnc2cnc3ccc(-c4ccc(N)cc4)cc3c21 | 2.24 |  |
| CC(C)n1nnc2cnc3ccc(-c4cnc5[nH]ccc5c4)cc3c21 | 3.38 |  |
| COc1ccc(-c2ccc3ncc4nnn([C@@H](C)c5ccccc5)c4c3c2)cn1 | 0.996 |  |
| C[C@@H](c1ccccc1)n1nnc2cnc3ccc(-c4ccccc4)cc3c21 | 1.43 |  |
| C[C@@H](c1ccccc1)n1nnc2cnc3ccc(-c4ccc(N5CCOCC5)nc4)cc3c21 | 1.06 |  |
| C[C@@H](c1ccccc1)n1nnc2cnc3ccc(-c4c[nH]c5ncccc45)cc3c21 | 1.11 |  |
| Fc1ccc(-n2nnc3cnc4ccc(-c5cnc6[nH]ccc6c5)cc4c32)cc1 | 3.44 |  |
| C[C@H](c1cccc(F)c1)n1nnc2cnc3ccc(-c4cnc5[nH]ccc5c4)cc3c21 | 2.1 |  |
| C[C@H](c1ccccc1)n1nnc2cnc3ccc(-c4cnc5[nH]ccc5c4)cc3c21 | 8.1 |  |
| C[C@@H](c1ccccc1)n1nnc2cnc3ccc(-c4ccnc(N)c4)cc3c21 | 2.01 |  |
| C[C@@H](c1ccccc1)n1nnc2cnc3ccc(-c4ccnc5[nH]ccc45)cc3c21 | 0.549 |  |
| C[C@@H](c1ccccc1)n1nnc2cnc3ccc(-c4ccc(N)nc4)cc3c21 | 9.09 |  |
| C[C@@H](c1ccc(F)cc1)n1nnc2cnc3ccc(-c4cnc5[nH]ccc5c4)cc3c21 | 6.51 |  |
| CC[C@@H](c1ccccc1)n1nnc2cnc3ccc(-c4cnc5[nH]ccc5c4)cc3c21 | 8.06 |  |
| CC[C@H](c1ccccc1)n1nnc2cnc3ccc(-c4cnc5[nH]ccc5c4)cc3c21 | 3.72 |  |
